Laboratory results: ChEMBL document CHEMBL5576109, “Hydantoin derivative dimers as broad-spectrum antimicrobial agents against ESKAPE pathogens with enhanced killing rate and stability” (RSC Med Chem, 2024)
In brackets after ≈: the same amount, converted by molar mass.

Legend:
Pseudomonas aeruginosa = assay: Antibacterial activity against Pseudomonas aeruginosa CMCC 10104 assessed as reduction bacterial growth after 16 hrs by TECAN SPARK microplate reader analysis; assay type: functional
Summary of the method: (§1)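 Single colony grown overnight in 4 mL TSB at 37 °C, diluted 100-fold and grown to mid-log phase. Compounds 2-fold serially diluted in TSB and mixed 1:1 with bacteria in TSB (1 × 10^6 CFU/mL). Incubated 16 h at 37 °C, then A600 read. MIC taken as the lowest concentration giving complete growth inhibition.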

Escherichia coli [1] = assay: Antibacterial activity against Escherichia coli ATCC 25922 assessed as reduction bacterial growth after 16 hrs by TECAN SPARK microplate reader analysis; assay type: functional; summary of the method: as §1
Staphylococcus aureus [2] = assay: Antibacterial activity against Staphylococcus aureus ATCC 29213 assessed as reduction bacterial growth after 16 hrs by TECAN SPARK microplate reader analysis; assay type: functional; summary of the method: as §1
Bacillus subtilis = assay: Antibacterial activity against Bacillus subtilis ATCC 6633 assessed as reduction bacterial growth after 16 hrs by TECAN SPARK microplate reader analysis; assay type: functional; summary of the method: as §1
Staphylococcus aureus [3] = assay: Antibacterial activity against methicillin-resistant Staphylococcus aureus ATCC 43300 assessed as reduction bacterial growth after 16 hrs by TECAN SPARK microplate reader analysis; assay type: functional
Summary of the method: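 Broth microdilution in TSB: single colony grown overnight at 37 °C, diluted 100-fold and grown to mid-log phase. 2-fold serial compound dilutions mixed 1:1 with bacteria at 1 × 10^6 CFU/mL, incubated 16 h at 37 °C, absorbance read at 600 nm. MIC taken as lowest concentration giving complete growth inhibition.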

[4] = Hemolytic activity in mouse red blood cells assessed as hemolysis incubated for 1 hr by TECAN SPARK microplate reader analysis; assay type: toxicity, cell-based, Erythrocyte; settings: red blood cells (erythrocytes)
Summary of the method: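 Mouse RBCs washed three times in 1× PBS by centrifugation (3500 rpm, 10 min) and made up as a 5% v/v suspension. Incubated with 2-fold serially diluted compound in PBS for 1 h at 37 °C, then centrifuged. Supernatant diluted in PBS and A540 read. % hemolysis calculated relative to 1% Triton X-100 (100%) and PBS (0%).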

Klebsiella pneumoniae = assay: Antibacterial activity against Klebsiella pneumoniae ATCC 10031 assessed as reduction bacterial growth after 16 hrs by TECAN SPARK microplate reader analysis; assay type: functional; summary of the method: as §1
Enterococcus faecalis = assay: Antibacterial activity against Enterococcus faecalis ATCC 29212 assessed as reduction bacterial growth after 16 hrs by TECAN SPARK microplate reader analysis; assay type: functional; summary of the method: as §1
Acinetobacter baumannii = assay: Antibacterial activity against Acinetobacter baumannii ATCC 19606 assessed as reduction bacterial growth after 16 hrs by TECAN SPARK microplate reader analysis; assay type: functional; summary of the method: as §1
Escherichia coli [5] = assay: Drug resistance, ratio of MIC for Escherichia coli ATCC 25922 after 25 passages to MIC for Escherichia coli ATCC 25922 after initial exposure; assay type: functional
Summary of the method: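 Serial passage resistance selection: after each broth MIC determination, bacteria from the 1/2 MIC well were withdrawn and diluted to 1 × 10^6 CFU/mL for the next MIC measurement. Repeated for 25 passages; MIC after passage 25 compared with the initial MIC.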

Row | Compound | MIC (Pseudomonas aeruginosa) [µg/mL] | MIC (Escherichia coli [1]) [µg/mL] | MIC (Staphylococcus aureus [2]) [µg/mL] | MIC (Bacillus subtilis) [µg/mL] | MIC (Staphylococcus aureus [3]) [µg/mL] | HC50 at 1 h [4] [µg/mL] | MIC (Klebsiella pneumoniae) [µg/mL] | MIC (Enterococcus faecalis) [µg/mL] | MIC (Acinetobacter baumannii) [µg/mL] | Ratio (Escherichia coli [5])
1 | CCCCCN1C(=O)[C@H](CCCCN)N(Cc2ccc(-c3ccc(CN4C(=O)N(CCCCC)C(=O)[C@@H]4CCCCN)cc3)cc2)C1=O | 62.5 (≈ 94.6 µM) | 7.81 (≈ 11.8 µM) | 7.81 (≈ 11.8 µM) | 7.81 (≈ 11.8 µM) | 15.6 (≈ 23.6 µM) | 135 | 62.5 (≈ 94.6 µM) | 31.2 (≈ 47.3 µM) | 15.6 (≈ 23.6 µM) | 
2 | GENTAMICIN |  |  |  |  |  |  |  |  |  | 32
3 | CCCCCCN1C(=O)[C@H](CCCCN)N(Cc2ccc(C#Cc3ccc(CN4C(=O)N(CCCCCC)C(=O)[C@@H]4CCCCN)cc3)cc2)C1=O | 15.6 (≈ 21.9 µM) | 7.81 (≈ 11 µM) | 1.95 (≈ 2.73 µM) | 3.91 (≈ 5.48 µM) | 62.5 (≈ 87.7 µM) | 18 | 7.81 (≈ 11 µM) | 7.81 (≈ 11 µM) | 7.81 (≈ 11 µM) | 
4 | CCCCCCN1C(=O)[C@H](CCCCN)N(Cc2cccc(-c3cccc(CN4C(=O)N(CCCCCC)C(=O)[C@@H]4CCCCN)c3)c2)C1=O | 15.6 (≈ 22.7 µM) | 3.91 (≈ 5.68 µM) | 3.91 (≈ 5.68 µM) | 7.81 (≈ 11.3 µM) | 7.81 (≈ 11.3 µM) | 38 | 7.81 (≈ 11.3 µM) | 15.6 (≈ 22.7 µM) | 7.81 (≈ 11.3 µM) | 
5 | CCCCCCCN1C(=O)[C@H](CCCCN)N(Cc2ccc(-c3ccc(CN4C(=O)N(CCCCCCC)C(=O)[C@@H]4CCCCN)cc3)cc2)C1=O | 15.6 (≈ 21.8 µM) | 7.81 (≈ 10.9 µM) | 3.91 (≈ 5.45 µM) | 3.91 (≈ 5.45 µM) | 62.5 (≈ 87.2 µM) | 156 | 7.81 (≈ 10.9 µM) | 7.81 (≈ 10.9 µM) | 7.81 (≈ 10.9 µM) | 
6 | CCCCCCN1C(=O)[C@H](CCCCNC(=N)N)N(Cc2ccc3cc(CN4C(=O)N(CCCCCC)C(=O)[C@@H]4CCCCNC(=N)N)ccc3c2)C1=O | 15.6 (≈ 20.9 µM) | 15.6 (≈ 20.9 µM) | 3.91 (≈ 5.23 µM) | 3.91 (≈ 5.23 µM) | 15.6 (≈ 20.9 µM) | 117 | 7.81 (≈ 10.5 µM) | 3.91 (≈ 5.23 µM) | 31.2 (≈ 41.8 µM) | 
7 | CCCCCCN1C(=O)[C@H](CCCCN)N(Cc2ccc(/C=C/c3ccc(CN4C(=O)N(CCCCCC)C(=O)[C@@H]4CCCCN)cc3)cc2)C1=O | 15.6 (≈ 21.8 µM) | 31.2 (≈ 43.7 µM) | 3.91 (≈ 5.47 µM) | 7.81 (≈ 10.9 µM) | 31.2 (≈ 43.7 µM) | 43.5 | 3.91 (≈ 5.47 µM) | 7.81 (≈ 10.9 µM) | 15.6 (≈ 21.8 µM) | 
8 | CCCCCCN1C(=O)[C@H](CCCCN)N(Cc2ccc(-c3ccc(CN4C(=O)N(CCCCCC)C(=O)[C@@H]4CCCCN)cc3)cc2)C1=O | 15.6 (≈ 22.7 µM) | 1.95 (≈ 2.83 µM) | 1.95 (≈ 2.83 µM) | 1.95 (≈ 2.83 µM) | 7.81 (≈ 11.3 µM) | 32.8 | 1.95 (≈ 2.83 µM) | 7.81 (≈ 11.3 µM) | 3.91 (≈ 5.68 µM) | 
9 | CCCCCCN1C(=O)[C@H](CCCCN)N(Cc2ccc(Oc3ccc(CN4C(=O)N(CCCCCC)C(=O)[C@@H]4CCCCN)cc3)cc2)C1=O | 31.2 (≈ 44.3 µM) | 3.91 (≈ 5.55 µM) | 3.91 (≈ 5.55 µM) | 3.91 (≈ 5.55 µM) | 7.81 (≈ 11.1 µM) | 69 | 3.91 (≈ 5.55 µM) | 7.81 (≈ 11.1 µM) | 3.91 (≈ 5.55 µM) | 
10 | CCCCCCN1C(=O)[C@H](CCCCN)N(Cc2ccc(CN3C(=O)N(CCCCCC)C(=O)[C@@H]3CCCCN)cc2)C1=O | 62.5 (≈ 102 µM) | 250 (≈ 408 µM) | 31.2 (≈ 51 µM) | 3.91 (≈ 6.38 µM) | 250 (≈ 408 µM) |  | 62.5 (≈ 102 µM) | 125 (≈ 204 µM) | 250 (≈ 408 µM) | 
11 | CCCCCCN1C(=O)[C@H](CCCCN)N(Cc2ccc(CCc3ccc(CN4C(=O)N(CCCCCC)C(=O)[C@@H]4CCCCN)cc3)cc2)C1=O | 125 (≈ 174 µM) | 3.91 (≈ 5.45 µM) | 1.95 (≈ 2.72 µM) | 7.81 (≈ 10.9 µM) | 15.6 (≈ 21.8 µM) | 20.9 | 3.91 (≈ 5.45 µM) | 7.81 (≈ 10.9 µM) | 3.91 (≈ 5.45 µM) | 
12 | CCCCCCCCN1C(=O)[C@H](CCCCN)N(Cc2ccc(-c3ccc(CN4C(=O)N(CCCCCCCC)C(=O)[C@@H]4CCCCN)cc3)cc2)C1=O | 250 (≈ 336 µM) | 250 (≈ 336 µM) | 31.2 (≈ 41.9 µM) | 15.6 (≈ 21 µM) | 250 (≈ 336 µM) |  | 62.5 (≈ 83.9 µM) | 31.2 (≈ 41.9 µM) | 62.5 (≈ 83.9 µM) | 
13 | CCCCCCN1C(=O)[C@H](CCCCNC(=N)N)N(Cc2cccc(-c3cccc(CN4C(=O)N(CCCCCC)C(=O)[C@@H]4CCCCNC(=N)N)c3)c2)C1=O | 15.6 (≈ 20.2 µM) | 7.81 (≈ 10.1 µM) | 1.95 (≈ 2.52 µM) | 3.91 (≈ 5.06 µM) | 7.81 (≈ 10.1 µM) | 73.7 | 3.91 (≈ 5.06 µM) | 7.81 (≈ 10.1 µM) | 15.6 (≈ 20.2 µM) | 
14 | NCCCC[C@H]1C(=O)N(C23C[C@H]4C[C@@H](C2)C[C@@H](C3)C4)C(=O)N1Cc1ccc(-c2ccc(CN3C(=O)N(C45C[C@H]6C[C@@H](C4)C[C@@H](C5)C6)C(=O)[C@@H]3CCCCN)cc2)cc1 | 250 (≈ 317 µM) | 62.5 (≈ 79.2 µM) | 1.95 (≈ 2.47 µM) | 7.81 (≈ 9.9 µM) | 125 (≈ 158 µM) | 33.6 | 7.81 (≈ 9.9 µM) | 7.81 (≈ 9.9 µM) | 15.6 (≈ 19.8 µM) | 
15 | CCCCCCN1C(=O)[C@H](CCCCN)N(Cc2ccc3cc(CN4C(=O)N(CCCCCC)C(=O)[C@@H]4CCCCN)ccc3c2)C1=O | 15.6 (≈ 23.6 µM) | 15.6 (≈ 23.6 µM) | 3.91 (≈ 5.9 µM) | 7.81 (≈ 11.8 µM) | 15.6 (≈ 23.6 µM) | 59.9 | 1.95 (≈ 2.94 µM) | 31.2 (≈ 47.1 µM) | 31.2 (≈ 47.1 µM) | 
